These results are taken from ChEMBL document CHEMBL5325427.

Series [1] in a line: (§1) Cytotoxicity against African green monkey Vero E6 cells measured after 72 hrs by crystal violet staining based analysis. Format: toxicity, cell-based, Vero C1008. The following applies: chlorocebus sabaeus, Vero E6 cells. Summed up: (§2)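 Vero-E6 cells were seeded at 3 × 10^5 cells/mL, grown 24 h at 37 °C with 5% CO2, then given graded compound concentrations in triplicate for 72 h. Stocks were made in 10% DMSO in DMEM. Cells were fixed in 10% formalin, stained with 0.1% crystal violet, dissolved in methanol and read at A570. CC50 was taken by nonlinear regression of log concentration versus normalised response against untreated cells.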

Series [2] has as its target Replicase polyprotein 1ab (Severe acute respiratory syndrome coronavirus 2) (UniProt P0DTD1). Kind of series: Inhibition of SARS-CoV-2 3CLpro at 10 ug/ml preincubated with enzyme for 30 mins followed by substrate addition and measured after 4 hrs by fluorescence based analysis. The following applies: dose 10.0 µg/ml, time 4.5 hrs. Summed up:
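Recombinant SARS-CoV-2 3CLpro (1.5 ng/μl) was pre-incubated with compound 30 min at RT. Fluorogenic substrate was added to a final 40 μM and incubated 4 h at RT. Fluorescence was read at Ex 360/Em 460 nm. Wells were run in triplicate and blank was subtracted.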

Series [3] is described as follows: Selectivity index, ratio of CC50 for African green monkey Vero E6 cells to IC50 for antiviral activity against SARS-CoV-2 NRC-03-nhCoV infected in african green monkey Vero E6 cells. It is filed as toxicity, cell-based, Vero C1008. The following applies: read-out: Ratio CC50/IC50.
Another series concerns SARS-CoV-2. In words: Antiviral activity against SARS-CoV-2 NRC-03-nhCoV infected in african green monkey Vero E6 cells assessed as inhibition of viral growth pre-infected cells with virus for 1 hr followed by compound addition for 1 hr and measured after 72 hrs by crystal violet staining based analysis. As to conditions: Severe acute respiratory syndrome coronavirus 2, NRC-03-nhCoV, Vero C1008. It is filed as functional, organism-based.

Series [4] addresses Replicase polyprotein 1ab (Severe acute respiratory syndrome coronavirus 2, UniProt P0DTD1). Kind of series: Inhibition of recombinant SARS CoV-2 PL protease incubated for 2 hrs followed by substrate addition and measured after 1 hr by fluorescence based analysis.
Series [5] deals with Replicase polyprotein 1ab (Severe acute respiratory syndrome coronavirus 2) (UniProt P0DTD1). In words: Inhibition of recombinant SARS CoV-2 PL protease at 25 ug/ml incubated for 2 hrs followed by substrate addition and measured after 1 hr by fluorescence based analysis relative to control. As to conditions: dose 25.0 µg/ml, time 3.0 hrs.
Series [6] in a line: Stability in human liver microsomes assessed as half life at 1 uM in presence of NADPH by LC-MS-MS analysis. It is filed as ADME, Microsome.
The test system of a further series is Vero C1008. Described as §1. It is filed as toxicity, cell-based. The following applies: chlorocebus sabaeus, vero c1008, 72 h. The essentials: as §2
A short description of series [7]: Stability in CD-1 mouse liver microsomes assessed as compound remaining at 1 uM measured after 60 mins in absence of NADPH by LC-MS-MS analysis. It is filed as ADME, Microsome. As to conditions: read-out: Stability. The essentials:
(§3)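 Compound was incubated in liver microsomes without NADPH. Percent remaining was measured after 60 min.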

The nature of series [8]: Aqueous solubility of the compound in PBS buffer at pH 7.4 at 200 uM by microplate reader method. Format: physicochemical.
The nature of series [9]: Stability in CD-1 mouse liver microsomes assessed as half life at 1 uM in presence of NADPH by LC-MS-MS analysis. It is filed as ADME, Microsome. (In general: Liver microsomes are vesicles of endoplasmic reticulum, rich in cytochrome P450 enzymes.)
Series [10] can be described thus: Stability in human microsomes assessed as compound remaining at 1 uM measured after 60 mins in absence of NADPH by LC-MS-MS analysis. As to conditions: read-out: Stability. Format: ADME, Microsome. Summed up: as §3

pIC50: −log10 of the molar value. Values after ≈ are worked out from the molar mass of the structure shown. Active and inactive are the calls of the source. The rule behind the calls is not given here.

The CC50 is the concentration at which the toxic effect on the cells reaches its halfway point. As a reminder, the inhibition is the drop in the measured response relative to a control, in per cent. By IC50 is commonly meant the concentration that gives 50% inhibition. In [1], `CO[C@@]12C=CC(=O)C[C@@H]1[n+]1c(c(NC(C)(C)C)n3c(-c4ccccc4)c(-c4ccccc4)sc31)CC2.O=S(=O)([O-])C(F)(F)F` returned a 50% cytotoxic concentration (CC50) at 72 h of 89.7 µg/mL. Further, the inhibition result in series [2] was “inactive”. Besides, the selectivity ratio in series [3] was found to be 0.41. Moreover, in the series on SARS-CoV-2, the IC50 stood at 217 µg/mL.

For orientation: pIC50 means the IC50 on a negative log10 scale, so that one unit is a factor of ten. Consider `FC(F)(F)Oc1ccc(N/N=C2/C=C[C@@]3(CC2)CC[C@@H]2NCCc4cccc5[nH]c3c2c45)cc1`, for which the inhibition entry in series [2] is “inactive”. Further, the pIC50 in series [4] was 4.56.

Regarding `COc1ccc2[nH]c3c(c2c1)C[C@]1(OC)CC[C@H]2c4c[nH]c5cccc(c45)CCN2[C@@H]1C3`, the inhibition entry in [2] was “inactive”. In series [4], the negative logarithm of the IC50 (pIC50) was 4.49.

For the molecule `Cc1ccc(N)cc1C(=O)N[C@H](C)c1cccc2ccccc12`, in [2], the inhibition entry was “inactive”.

For `CC1=C(c2cccc3c2OCO3)N2C(=N[C@@H]3c4c(ccc5ccccc45)OC[C@@H]3C2(C)C)S1`, the inhibition in [5] was determined as 50%. Further, the inhibition entry in [2] was “inactive”. The pIC50 in [4] was 4.14.

For `COC(=O)C[C@@H]1COc2ccccc2[C@H](C(=O)NC(C)(C)C)N(CCc2c[nH]c3ccc(OC)cc23)C(=O)[C@@H]1c1nnc(-c2cccc(C(F)(F)F)c2)o1`, the inhibition result in series [2] is “inactive”.

For `COC(=O)[C@H](Cc1ccc(OC)c(OC)c1)N1CC(c2cc(C)ccc2O)=N[C@@H](Cc2ccc(OC)c(OC)c2)C1=O`, in series [5], the inhibition amounted to 50%. Besides, the inhibition entry in series [2] is “inactive”. Besides, the pIC50 in [4] was 4.32.

By solubility is commonly meant how much of the substance goes into solution per volume. On to `CC1(C)[C@H]2COc3ccc4ccccc4c3[C@H]2N=C2SC=C(c3ccc(S(=O)(=O)N4CCOCC4)cc3)N21`, for which the t1/2 in [6] came out at 5.7 min; in series [9] it was 11.2 min. The molecule further had a CC50 in the series on Vero C1008 of 43.12 µg/mL (≈ 78.7 µM). The remaining at 1 h, 1 µM in series [7] is 92%; in series [10], 119%. Further, in series [8], the concentration in solution (solubility at 200 µM) was 56.1 µM (≈ 30.7 µg/mL). Further, the inhibition result in series [2] is “inactive”. In [3], the selectivity ratio is 0.64. Besides, the IC50 in the series with SARS-CoV-2 stood at 67.6 µg/mL (≈ 123 µM). In addition, the pIC50 in [4] was 6.92.

Turning to `COC(=O)CC1COc2c(cc3c4c2CCCN4CCC3)-c2c(NC(C)(C)C)n3c(-c4ccccc4)c(-c4ccccc4)sc3[n+]21` (stereo not given), in series [2], the inhibition entry is “inactive”.

For the molecule `COc1ccc2[nH]cc(CCN3C(=O)[C@H](c4nnc(-c5cccc(C(F)(F)F)c5)o4)[C@H](CC(=O)O)COc4ccccc4[C@@H]3C(=O)NC(C)(C)C)c2c1`, the inhibition entry in [2] is “inactive”. Moreover, the pIC50 in [4] was 5.94.

On to `COC(=O)CC1COc2c(cc3c4c2CCCN4CCC3)-c2c(NC(C)(C)C)n3c(-c4ccc(F)cc4)c(C)sc3[n+]21` (stereo not given), for which, in [2], the inhibition entry is “inactive”. The pIC50 in series [4] is 5.25.

Turning to `COC(=O)[C@@H]1CC2(C(=O)Nc3ccccc32)C2CC[C@@]3(OC)C=CC(=O)C[C@H]3N21` (stereo not given in full), the inhibition entry in [2] is “inactive”. Besides, in series [4], the pIC50 is 4.99.

`C[C@]12C=CC(=O)C[C@H]1N1CCc3cccc4[nH]cc(c34)C1CO2` (stereo not given in full): the inhibition result in series [2] is “inactive”. Further, the pIC50 in series [4] was 4.71.
